Assay outcomes deposited in PubChem BioAssay by Sanford-Burnham Center for Chemical Genomics.
hIAP activ – human IAP activation; AID 2524; activation factor at 10 µM; purified human IAP, CDP-Star luminescence, 30 min; stronger effect = higher value; 1 = vehicle-only enzyme, 0 = enzyme-free background; actives 0.16% (n = 330,000);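 active = activation factor of the enzyme at least 2-fold when tested at 20 µM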
Target sequence (P09923 whole entry, looked up): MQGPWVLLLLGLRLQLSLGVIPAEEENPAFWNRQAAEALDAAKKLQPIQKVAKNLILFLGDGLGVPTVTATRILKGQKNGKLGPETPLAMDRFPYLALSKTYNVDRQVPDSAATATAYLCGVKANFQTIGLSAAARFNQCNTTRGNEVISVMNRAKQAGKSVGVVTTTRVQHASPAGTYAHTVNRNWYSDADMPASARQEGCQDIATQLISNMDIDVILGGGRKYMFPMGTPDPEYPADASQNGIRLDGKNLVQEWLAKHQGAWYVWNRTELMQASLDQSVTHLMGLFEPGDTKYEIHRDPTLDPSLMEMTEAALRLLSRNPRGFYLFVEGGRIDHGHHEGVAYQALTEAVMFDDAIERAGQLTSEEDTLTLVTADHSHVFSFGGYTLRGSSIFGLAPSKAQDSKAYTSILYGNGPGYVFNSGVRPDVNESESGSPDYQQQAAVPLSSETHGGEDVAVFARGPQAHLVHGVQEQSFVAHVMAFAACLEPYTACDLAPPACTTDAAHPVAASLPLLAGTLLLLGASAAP
bIAP act – intestinal alkaline phosphatase (bovine) activation | purified bovine IAP, CDP-star luminescence, 30 min; stronger effect = higher value; fold of DMSO-control signal, blank-subtracted | activation factor at 20 µM | actives 0.17% (n = 200,000);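 active = activation factor of 2 or more at 20 µM, a signal rise over negative controls twice the positive control's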
hIAP block – human IAP inhibition; P09923; purified IAP, CDP-Star luminescence, 30 min; inhibition, % at 10 µM; actives 0.12% (n = 330,000); AID 2544;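 active = inhibition reaching a set limit with compound at 10 µM in the primary screen, cut at about 35% in these data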;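 note: plate controls were DMSO wells with enzyme for no effect and no-enzyme buffer wells for full effect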
mIAP block – blocks mouse intestinal alkaline phosphatase. purified mouse IAP, CDP-Star luminescence, 30 min. inhibition, % at 10 µM. actives 0.2% (n = 330,000). AID 2806;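 active = inhibition of at least 40% at 10 µM in the primary screen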;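 note: plate controls were DMSO with enzyme for no effect and no enzyme wells for full effect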
mIAP act – mouse IAP activation; muIAP, CDP-Star luminescence, 30 min; stronger effect = higher value; 1 = vehicle-only enzyme signal, 0 = enzyme-free wells; activation factor at 10 µM; actives 0.24% (n = 330,000); AID 2805;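 active = activation factor of at least 2 at 20 µM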
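Assay system: mouse IAP enzyme; Reagent: CDP-Star chemiluminescent phosphatase substrate; Compound: DMSO-dissolved test compounds; Incubation: 30 min, room temperature; Technique: luminescence from enzymatic CDP-Star hydrolysis; Controls: DMSO-only wells and no-enzyme negative control.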
bIAP inhibitor – intestinal alkaline phosphatase (bovine) inhibition | purified bovine IAP, CDP-star luminescence, 30 min | inhibition, % at 20 µM | 190,000 tested, under 10 active | AID 1019;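 active = over 50% inhibition of intestinal alkaline phosphatase at 20 µM in the single-dose screen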
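Assay system – bovine IAP enzyme · Quantity – bovine IAP at 1/65,000,000 final dilution · Detection – CDP-star luminescence signal · Times – 30 min reaction at room temperature · Also added – CDP-star substrate at 30 µM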
Numbers without * were called inactive. Most compounds without a hit are left out; they make up all but 0.77% or so of the library.

For CN(C)c1ccc(N2C(=O)CSC2=S)cc1 the results were hIAP activ 0.898, bIAP act 0.9, hIAP block 10.2, mIAP block 46.8*, mIAP act 0.532 and bIAP inhibitor 8.2.
Screening Cc1ccc(N2C(=O)CS/C2=C(\C(Cl)=C(Cl)Cl)[N+](=O)[O-])cc1 returned hIAP activ 1.18, bIAP act 0.8, hIAP block -18.4, mIAP block 41.9*, mIAP act 0.581 and bIAP inhibitor 21.7.
COc1ccc(NC(=O)Nc2ccc(F)c(Cl)c2)cc1 was read as hIAP activ 0.91, bIAP act 1, hIAP block 8.9, mIAP block -88.9, mIAP act 1.89 and bIAP inhibitor 2.6.
CCCNC(=O)c1ccc2c(c1)C1C3CCC(C3)C1C(c1ccccc1)N2 (stereo unspecified) was read as hIAP activ 0.988, bIAP act 2*, hIAP block 1.2, mIAP block -46.9, mIAP act 1.47 and bIAP inhibitor -96.2.
Screening CCN(CC)S(=O)(=O)c1ccc(NC(=O)CCC2CCCCC2)cc1 returned bIAP act 2.3* and bIAP inhibitor -127.5.
Screening CC1CCC(NC(=O)CCS(=O)(=O)c2ccc3c(c2)CC(C)N3C(=O)C2CC2)CC1 (stereo unspecified) returned hIAP activ 1.24, hIAP block -24.3, mIAP block -11.2 and mIAP act 1.11.
Screening Cc1cccc(C)c1Nc1ncnc(N)c1[N+](=O)[O-] returned hIAP activ 0.785, bIAP act 0.8, hIAP block 21.5, mIAP block 1.0, mIAP act 0.99 and bIAP inhibitor 16.0.
For Cc1ccc(C)c(OCCC(=O)Nc2cc(S(=O)(=O)N3CCCCC3)ccc2C)c1 the results were hIAP activ 0.992, hIAP block 0.8, mIAP block -47.6 and mIAP act 1.48.
Screening COc1ccc(S(=O)(=O)Nc2cccc(/C=C/C(=O)O)c2)cc1 returned hIAP activ 0.965, bIAP act 4.6*, hIAP block 3.5, mIAP block -0.6, mIAP act 1.01 and bIAP inhibitor -357.2.
`COC(=O)c1ccc(NC(=O)Nc2ccc(F)cc2)cc1` gave hIAP activ 0.992, bIAP act 0.7, hIAP block 0.8, mIAP block -77.9, mIAP act 1.78 and bIAP inhibitor 25.3.
Screening CS(=O)c1ccc(-n2c(=O)n(Cc3ccccc3)c(=O)c3[nH]cnc32)cc1 (stereo unspecified) returned hIAP activ 1.03, hIAP block -3.4, mIAP block 8.8 and mIAP act 0.912.
CCN(CCNC(=O)C1CCN(Cc2nc(-c3cccc(Cl)c3)oc2C)CC1)c1ccccc1 was read as hIAP activ 0.898, bIAP act 2.9*, hIAP block 10.2, mIAP block -39.3, mIAP act 1.39 and bIAP inhibitor -187.3.
COc1cc(C[C@@H](C)[C@@H](C)Cc2ccc(O)c(OC)c2)ccc1O was read as hIAP activ 0.936, hIAP block 6.4, mIAP block 10.9 and mIAP act 0.891.
`COc1ccc(OCC(=O)NNC(=O)C(=O)N2CCCC2)cc1` gave hIAP activ 1.05, bIAP act 1.2, hIAP block -4.7, mIAP block 22.8, mIAP act 0.772 and bIAP inhibitor -17.8.
Screening CC(=O)Nc1ccc(C(=O)NC2CCSc3ccccc32)cc1 (stereo unspecified) returned hIAP activ 0.921, hIAP block 7.9, mIAP block 0.1 and mIAP act 0.999.
`COc1ccc(OCC(O)Cn2c(=N)n(Cc3ccccc3)c3ccccc32)cc1` (stereo unspecified) gave hIAP activ 1.09, bIAP act 2.8*, hIAP block -9.1, mIAP block -4.1, mIAP act 1.04 and bIAP inhibitor -177.8.
For CCn1ncc(/C=N/NC(=O)c2ccc3c(c2)OCO3)c1C the results were hIAP activ 1.14, bIAP act 0.9, hIAP block -14.0, mIAP block -7.1, mIAP act 1.07 and bIAP inhibitor 5.2.
`CC(Cc1cccs1)NC(=S)Nc1ccc(Cl)c(Cl)c1` (stereo unspecified) gave hIAP activ 1, bIAP act 1.2, hIAP block 0.0, mIAP block -103.8, mIAP act 2.04* and bIAP inhibitor -18.5.
Screening COc1cc(/C=N/N=C2/C(=O)Nc3ccccc32)ccc1O returned hIAP activ 0.785, bIAP act 0.9, hIAP block 21.5, mIAP block 11.7, mIAP act 0.883 and bIAP inhibitor 11.2.
For CCn1cc(CN2CCN(CCC(C)C)C(CCO)C2)c2ccccc21 (stereo unspecified) the results were hIAP activ 1.17, hIAP block -16.5, mIAP block 7.7 and mIAP act 0.923.
Screening COC(=O)Nc1ccc(S(=O)(=O)Nc2ccc(C)cc2)cc1 returned bIAP act 0.9 and bIAP inhibitor 6.3.
`OC[C@@H]1[C@@H](c2ccc(Cl)cc2)C(c2ccc(F)cc2)=NN1c1ccccc1` gave mIAP block -101.7 and mIAP act 2.02*.
For FC(F)(F)c1cccc(NC(=S)NNC(=S)Nc2ccc(Cl)cc2)c1 the results were hIAP activ 0.935, hIAP block 6.5, mIAP block 11.7 and mIAP act 0.883.
Screening CCc1ccccc1NC(=S)NCCSc1ccc(Cl)cc1 returned hIAP activ 0.808, bIAP act 0.5, hIAP block 19.2, mIAP block -102.4 and mIAP act 2.02*.
Screening CCOc1ccc2nc(NCCNC(=O)Nc3cccc(C)c3)c(C#N)cc2c1 returned hIAP activ 0.879, bIAP act 1.8, hIAP block 12.1, mIAP block -115.4, mIAP act 2.15* and bIAP inhibitor -79.4.
Screening CC1(CCC(=O)N2CCCC(N3CCN(c4cccc(C(F)(F)F)c4)CC3)C2)CC1 (stereo unspecified) returned hIAP activ 0.896, hIAP block 10.4, mIAP block 15.8 and mIAP act 0.842.
Oc1ccc(-c2nc(-c3ccc(O)c(O)c3)cs2)cc1 was read as hIAP activ 0.624, bIAP act 0.8, hIAP block 37.6*, mIAP block 32.4, mIAP act 0.676 and bIAP inhibitor 15.6.
For O=C(Nc1ccccc1)Nc1cccc(Cl)c1Cl the results were hIAP activ 1.03, bIAP act 0.9, hIAP block -3.0, mIAP block -191.6, mIAP act 2.92* and bIAP inhibitor 13.2.
